# Compounds with a hit are over-represented: about 3.4% of the library has one in this group of screens.
# TRPML3 ag – human TRPML3 channel agonists, primary screen, cell-based, HEK293 TRPML3-YFP, Fluo-8 calcium fluorescence, 3 µM. Mucolipin-3 (Homo sapiens), Q8TDD5. 100% = the carbachol control signal. activation, % at 3 µM. hit rate 0.29% among 220,000. AID 1448, 2008;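 active means activation above its plate's cutoff, the mean activation of the plate's test wells plus 3 SD, cut at about 12% in these data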;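 further: 0% = DMSO only wells and 100% = carbachol wells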
#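 Test system: HEK293 cells stably carrying human TRPML3-YFP; Doses: single dose, 3 µM final nominal compound, 0.3% DMSO final; Schedule: dye loading 1 h 37 °C then 30 min ambient, 125 s read; Technique: Fluo-8 calcium fluorescence; Benchmarks: high control carbachol 87 µM, low control DMSO.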
# GPR7 antagonist – GPR7 receptor antagonists, primary screen, cell-based, fluorescence, single concentration; Neuropeptides B/W receptor type 1 (Homo sapiens), P48145; GPR7-expressing cells, fluorescence antagonist assay; inhibition, % at 4.4 µM; hit rate 1.1% among 290,000; AID 1861, 2009; in the data active means inhibition above about 16%, passing the limit was not always enough;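 further: cells stimulated with the agonist NPW; 0% = agonist with vehicle and 100% = vehicle without agonist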
# TAAR1 antag – human TAAR1 antagonists, primary screen, Fluo-8 calcium fluorescence, CHO RD-HGA16 cells; antagonist; Trace amine-associated receptor 1 (Homo sapiens), Q96RJ0; inhibition, % at 3 µM; hit rate 1.5% among 360,000; AID 624466, 2012;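 active means inhibition above a per-plate cutoff, the mean inhibition of test compounds on that plate plus 3 SD, cut at about 49% in these data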;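 further: 0% = DMSO plus EC80 beta-PEA response and 100% = DMSO alone without agonist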
# Target sequence (Q96RJ0 whole entry, looked up): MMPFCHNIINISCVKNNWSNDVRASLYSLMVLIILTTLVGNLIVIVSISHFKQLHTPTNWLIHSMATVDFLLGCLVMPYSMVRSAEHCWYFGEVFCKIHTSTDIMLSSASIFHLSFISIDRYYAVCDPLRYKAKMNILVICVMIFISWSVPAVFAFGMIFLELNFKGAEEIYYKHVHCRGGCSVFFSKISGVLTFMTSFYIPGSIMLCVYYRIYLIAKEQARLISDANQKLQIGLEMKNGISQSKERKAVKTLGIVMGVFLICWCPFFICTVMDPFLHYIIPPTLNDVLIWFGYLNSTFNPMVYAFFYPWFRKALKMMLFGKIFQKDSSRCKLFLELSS
#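 Assay system: CHO-derived RD-HGA16 cells stably expressing human TAAR1 plus Gα16. Timing: 140 s kinetic read after compound, 140 s after agonist. Technique: kinetic Fluo-8 calcium fluorescence measurement. Measure: % inhibition of agonist calcium response.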
# TAAR1 ag – human TAAR1 agonists, primary screen, Fluo-8 calcium fluorescence, CHO RD-HGA16 cells | vehicle wells 0%, saturating PEA agonist 100% | hit rate 0.99% among 360,000 | activation, % at 3 µM | Trace amine-associated receptor 1 (Homo sapiens), Q96RJ0 | AID 624467, 2012;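 active means activation above the mean activation of all test compounds in the run plus 3 SD, cut at about 38% in these data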
#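 test system = CHO RD-HGA16 cells carrying human TAAR1 plus Gα16 | schedule = 17-24 h seeding, 75 min 37 °C dye, 30 min RT | compound dosing = 3 µM single concentration | control set = DMSO and PEA EC100 | replicates = n 1 | signal = Fluo-8 fluorescence, 5 s baseline then 140 s kinetic read | measure = percent activation vs PEA EC100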
# LANA-H2B inh – blockers of LANA interaction with H2A/H2B – biochemical, FP readout, HTS, primary screen | Protein LANA1 (Human herpesvirus 8 type P (isolate GK18)), Q9QR71 | cell-free LANA-H2A/H2B peptide, fluorescence polarization | inhibition, % (no concentration beside the values) | hit rate 0.6% among 320,000 | AID 2629, 2010; in the data active means inhibition mostly above about 10%, no sharp cut-off; inactive means mostly below about 6.7%
# TRPN1 ag – zebrafish TRPN1 channel agonists, primary screen, cell-based, HEK293, calcium fluorescence. transient receptor potential cation channel N1 (TRPN1/NompC), Danio rerio. activation, % at 3 µM. hit rate 0.18% among 220,000. AID 1424, 2008. HEK293 zebrafish TRPN1-YFP, Fluo-8 calcium fluorescence; 100% = response to 87 µM carbachol;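 active means activation above its plate's cutoff, the mean activation of test wells on that plate plus 3 SD, cut at about 19% in these data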;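 further: 0% = DMSO alone and 100% = 87 µM carbachol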
#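 Control set: carbachol 87 µM as high control, DMSO as low control; system: HEK293 stable line with zebrafish TRPN1-YFP; read-out: % activation versus carbachol response; detection: intracellular calcium fluorescence with Fluo-8; doses: single test compound dose, 3 µM nominal, 0.3% DMSO; schedule: dye 1 h 37 °C plus 30 min RT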
# GPR7 antag cf – GPR7 receptor antagonists, confirmation, cell-based, fluorescence, single concentration. GPR7-expressing cells, calcium fluorescence antagonist mode. AID 1952, 2009. inhibition, % at 4.4 µM. shares compounds with GPR7 antagonist. hit rate 52% among 2,400; in the data active means inhibition above about 24%;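 further: stimulated with the GPR7 agonist NPW; 0% = agonist plus vehicle and 100% = vehicle alone without agonist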
# MCHR1 antagonist – MCHR1 antagonists in cells, counter-screen for GPR7 antagonist project, cell-based, fluorescence, human; inhibition, % at 4.4 µM; AID 2148, 2009; MCHR1-expressing cells, fluorescence antagonist assay; shares compounds with GPR7 antagonist; hit rate 62% among 2,400; in the data active means inhibition above about 22%;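 further: 0% = vehicle with agonist and 100% = vehicle without agonist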
# * = called active by the depositor; · = no result shown.
SMILES,TRPML3 ag,GPR7 antagonist,TAAR1 antag,TAAR1 ag,LANA-H2B inh,TRPN1 ag,GPR7 antag cf,MCHR1 antagonist
CC(=O)OC[C@]1(OC(C)=O)C[C@@]23CC[C@H]4[C@@](C)(CCC[C@@]4(C)C(=O)O)[C@@H]2CC[C@@H]1C3,0,1,6,1,3,2,·,·
CCN(C(=O)COC(=O)/C(=C/c1ccccc1)NC(C)=O)c1c(N)n(Cc2ccccc2)c(=O)[nH]c1=O,·,·,-8,2,·,·,·,·
Cc1ccc(C(=O)N/N=C\c2ccc([N+](=O)[O-])o2)cn1,0,26*,-7,-1,0,-1,-18,-9
c1ccc(CC(Nc2cccnc2)c2ccccc2)cc1 (stereo not given),·,·,-8,1,·,·,·,·
Cc1nonc1CN(C)C(=O)c1cc(COc2ccc(F)cc2Cl)on1,·,30*,-12,0,-2,·,24,26*
Cc1nc(NCCO)c(C#N)c2c1COC(C)(C)C2,0,26*,12,7,0,1,-21,-5
CC(C)CC[n+]1ccccc1/C=C/c1ccc(N(C)C)cc1,·,76*,29,19,-46,·,78*,72*
CC1(C)OC(=O)C2=C(CC(CCc3ccccc3)OC2c2ccc(F)cc2)O1 (stereo not given),·,·,33,1,·,·,·,·
CCCCNc1nc2ccccc2n1CC(=O)Nc1c(C)cccc1CC,0,33*,-6,0,-3,0,32*,21
COc1ccc(C(CCNC(C)c2ccccc2)C(C)C)cc1 (stereo not given),1,33*,-10,12,4,1,36*,31*
Cc1noc(C)c1CSc1nnc(-c2ccccc2)o1,-1,23*,4,2,2,-1,31*,22*
COc1ccc(NC(=O)Cc2ccc(Cl)c(Cl)c2)cn1,0,5,12,1,21,0,·,·
C[C@H](CO)N1C[C@H](C)[C@@H](CN(C)C(=O)Nc2ccc(C(F)(F)F)cc2)Oc2c(NC(=O)Nc3ccc4c(c3)OCO4)cccc2C1=O,·,·,33,8,0,·,·,·
Cc1ccc(NS(=O)(=O)c2ccc(C(=O)N3CCCCCCC3)cc2)cc1,·,26*,18,54*,-2,·,29*,28*
CC(C)CCc1noc(CN2CCN(CC(=O)NC(C)C)CC2)n1,0,-11,-10,1,-2,0,·,·
CC(=O)c1ccc(N2CCN(C(=O)c3cccc(Oc4ccccc4)c3)CC2)cc1,1,23*,40,5,1,2,34*,53*
Cc1nn(-c2ccc(NC(=O)c3ccncc3)cc2)c(C)c1Cl,·,32*,38,19,-1,·,52*,65*
Cn1cccc1C(=O)OCc1ccc(C(C)(C)C)cc1,·,-11,-4,-4,0,·,·,·
Cc1ccc(S(=O)(=O)NCc2ccc(C(=O)N3CCN(c4ccc([N+](=O)[O-])cc4)CC3)cc2)cc1,·,41*,-31,-1,2,·,26*,67*
CCOc1cccc(OCCNC2CCCC2)c1,1,61*,2,0,-4,1,1,-2
O=C(NCc1ccncc1)[C@@H]1CCCN1C(=O)[C@@H]1CCCN1C(=O)c1cccc2ccccc12,·,·,4,2,·,·,·,·
